Screening data: PubChem BioAssay, several laboratories
PostGolgi yeast = growth inhibition of a yeast mutant, post-Golgi transport screen; 0.9% of 98,000 active; post-Golgi transport phenotypic cell assay; inhibition, % at 10 µM; AID 739;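 further: yeast cells grown in 1536-well plates; yeast grown about 18 h at 30C before absorbance read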
PostGolgi ctrl = yeast control strain growth, post-Golgi counter-screen | inhibition, % at 10 µM | 5% of 98,000 active | AID 738 | efflux-deficient yeast background strain, growth absorbance A615, 16 h
tolC growth inh = E. coli tolC mutant growth inhibition. E. coli BW25113 tolC mutant growth, OD615. growth inhibition, % at 10 µM (by protocol). 2.2% of 65,000 active. AID 573;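 active means growth inhibition at or above a cutoff equal to the mean over every tested compound plus 3 SD, cut at about 60% in these data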;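 further: growth measured after 20 h incubation at 37 °C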
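Material: E. coli BW25113 ΔtolC::kan, tolC deletion mutant strain. Measure: percent growth inhibition. Schedule: 37 °C, 20 h exposure. Doses: single-point testing at 10 µM. Signal: A615 absorbance measurement. Buffer or medium: kanamycin-containing LB broth (50 µg/mL).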
Ecoli WT expand = E. coli BW25113 growth inhibition, expanded screen. AID 710. OD600 absorbance. 0.15% of 98,000 active. growth inhibition, % at 100 µM;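 active means growth inhibition above about 50% at one test dose, limit read from the data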;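 further: growth measured after 20 h incubation at 37 °C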
Cav3 T inh = blocks human Cav3.2 T-type calcium channel; O95180; Cav3.2-expressing cells, Fluo-4 calcium fluorescence FDSS; stronger effect = lower value; B-score at 10 µM; 4% of 100,000 active;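 active means single-dose well whose peak fluorescence ratio is a statistical outlier from its plate by either plate-standardised score or position-corrected B-score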
* hit, by the source's call; . = no result shown. Sampled rows, rich in hits. Any-hit rate of the full collection: about 8.4%. Unless noted, no stated cut-off is given here; in the data, active means inhibition above about 30%; inactive means the rest.

SMILES	PostGolgi yeast	PostGolgi ctrl	tolC growth inh	Ecoli WT expand	Cav3 T inh
CCOC(=O)NCC(C#CCN(CC)CC)N(CC)CC (configuration not stated)	-1.1	42.4*	-6.9	4.0	.
CCOC(=O)c1c(NC(=O)c2ccc(N3C(=O)C4C5C=CC(C5)C4C3=O)cc2)sc2c1CCCC2 (configuration not stated)	-2.3	12.0	.	-11.0	-2.36
O=C(c1cc(-c2ccc(O)cc2)on1)N1CCc2ccccc2C1	5.1	28.4	21.1	2.0	-6.23*
COc1ccccc1NC(=O)C1=C(C)NC2=C(C(=O)CCC2)C1c1ccc2c(c1)OCO2 (configuration not stated)	17.7	0.1	24.9	-2.0	-0.179
O=S(=O)(c1ccc2c(c1)OCCO2)N(Cc1ccc(F)cc1)Cc1nnc(-c2cccs2)o1	-4.2	34.9*	33.4	-11.0	-3.49
CCOC(=O)NC(=O)/C(C#N)=N\Nc1ccc(Cl)cc1	-2.4	-1.8	.	1.0	-5.09*
O=C1c2ccccc2S(=O)(=O)c2cc(C(=O)N3CCN(c4ccc(Cl)cn4)CC3)ccc21	.	.	.	.	-0.928
CCCCOc1ncnc2c1[nH]c1ccc(F)cc12	10.0	18.2	12.7	0.0	-1.38
Cc1noc(NS(=O)(=O)c2ccc(NC(=O)CSc3ncccn3)cc2)c1C	0.8	3.4	-7.8	15.0	0.262
CCN(CCO)C(=O)C12CCC(C)(C(=O)C1)C2(C)C (configuration not stated)	-6.8	-6.3	-9.2	2.0	-1.82
COCCn1c(-c2ccc(Cl)cc2)cnc1SCC(=O)NCc1cccs1	6.3	10.5	13.1	7.0	-3.3
CCn1cc(C(=O)NCc2ccco2)c(=O)c2cc(F)c(N3CCN(C(=O)c4ccco4)CC3)cc21	0.3	8.2	14.3	90.0*	2.97
CC(=O)C1=C(C)OC(N)=C(C#N)C1c1ccco1 (configuration not stated)	-6.7	3.4	-13.7	3.0	-0.226
COc1ccc(CNS(=O)(=O)c2ccccc2Br)cc1	.	.	.	.	-1.07
Cn1nc(C(=O)N2CCOCC2)c2ccccc2c1=O	.	.	-16.5	.	-0.307
COCCCn1c(CCC(=O)O)ccc1-c1cccs1	-2.5	30.5*	1.7	1.0	.
CCCNC(=O)c1ccc2snnc2c1	.	.	.	.	-0.125
O=C(NC(Cc1ccccc1)C(=O)OCC(=O)N1CCc2ccccc21)c1ccco1 (configuration not stated)	-1.6	-10.1	39.5	-1.0	-4.66*
CCc1nc2ccccc2c(C(=O)OCc2nnc(-c3ccccc3)o2)c1C	-3.5	24.6	.	3.0	.
CC1(C)CC2(CCO1)N1CC3(C)CN2CC(C)(C1)C3=O (configuration not stated)	.	.	.	.	-0.0658
Cc1ccc(-c2nn(C)c(=O)c3ccccc23)cc1CNC(=O)Cn1nc(-c2ccccc2)c2ccccc2c1=O	3.2	2.5	.	-5.0	.
O=C(C1CCN(Cc2ccccc2)CC1)N1CCCC1	-9.5	5.2	-9.7	-15.0	.
CSc1cccc(NC(=O)CN(C2CCCCC2)S(C)(=O)=O)c1	-28.2	25.0	10.8	5.0	-5.13*
c1csc(-c2csc3nc(CN4CCOCC4)nc(NCc4ccc5c(c4)OCO5)c23)c1	-2.8	24.9	15.8	-27.0	-7.61*
Cc1cc(C)c(C)c(S(=O)(=O)NCC(=O)Nc2sc3c(c2C(N)=O)CCCC3)c1C	20.1	4.3	.	-5.0	-0.00181
SMILES	PostGolgi yeast	PostGolgi ctrl	tolC growth inh	Ecoli WT expand	Cav3 T inh
CC(NC(=O)c1cccc(Cn2cc([N+](=O)[O-])cn2)c1)c1ccc(C(C)(C)C)cc1 (configuration not stated)	11.8	11.4	.	-5.0	-4.34*
CNC(=O)CSc1nc2nc(C)cc(C)n2n1	0.0	1.8	.	-3.0	-0.241
CN(Cc1ccccc1)C(=O)Cn1c(=O)oc2cc(S(=O)(=O)NCc3ccccc3)ccc21	-11.2	-1.9	.	-4.0	-0.0779
CN(C)c1ccc(/C=C/C(=O)c2cccc(Br)c2)cc1	5.1	8.6	.	-32.0	-7.48*
O=C(NC(CSCc1ccccc1)C(=O)N/N=C/c1ccc(O)cc1O)c1ccc([N+](=O)[O-])cc1 (configuration not stated)	7.3	-0.1	.	12.0	-4.7*
CS(=O)(=O)N(CC(=O)NC1CC2CCC1C2)c1cccc(C(F)(F)F)c1 (configuration not stated)	-5.0	30.6*	1.9	9.0	-0.487
Cc1nc2c(cnn2-c2ccc(Cl)cc2)c(=O)n1-c1ccc2c(c1)OCCO2	.	.	-25.5	.	.
O=C(Oc1ccc(-c2cnc3ccccc3n2)cc1)c1ccco1	-4.7	-7.0	-0.6	-7.0	0.826
O=C(O)c1ccc(N2CCCCC2)cc1	31.0*	-6.8	-17.0	3.0	-0.118
Cc1ccc(C(=O)N/C(=C\c2cccs2)C(=O)NC2CCCCC2)cc1	0.2	10.6	.	4.0	0.382
CCCCC1CCC(C(=O)NCc2ccc3c(c2)OCO3)CC1 (configuration not stated)	-6.5	3.1	.	-3.0	2.22
CC(C)C(NC(=O)CSc1ccc(Cl)cc1)C(C)C	-5.7	-0.2	.	-1.0	-0.649
O=C(Nc1ccccc1Cl)c1cc(S(=O)(=O)N2CCCCC2)ccc1N1CCOCC1	-7.8	8.9	.	-2.0	-6.25*
COC(=O)c1[nH]c2ccc(F)cc2c1NC(=O)CCN1CCN(C(=O)c2ccco2)CC1	0.0	31.8*	-10.3	-8.0	0.79
O=C(C1CCN(C2CC(=O)N(Cc3ccccc3)C2=O)CC1)N1CCCCCC1 (configuration not stated)	31.7*	3.4	-5.4	5.0	1.45
Cc1cccc(-c2noc(CN(C(=O)c3c(-c4ccccc4Cl)noc3C)C(C)C)n2)c1	-19.5	13.5	30.3	-14.0	-5.04*
COc1ccc(NC(=O)c2ccc(CN3CCN(c4ccccc4)CC3)cc2)cc1	63.7*	4.4	3.0	-4.0	0.556
O=C(Nc1cc(Cl)ccc1Cl)c1ccc(OC(=O)c2ccco2)cc1	5.5	6.1	.	-10.0	-0.208
COc1ccc(Cn2nnnc2C(c2cccs2)N2CCCCCC2)cc1 (configuration not stated)	3.2	17.8	.	-3.0	-4.13*
CCOC(=O)N1CCC2(CC1)C(C#N)=C(N)OC1=C2C(=O)CC(C)C1 (configuration not stated)	1.3	15.2	.	-5.0	1.3
Cc1ccccc1-c1nc(CN2CCC(C(=O)NCc3cccnc3)CC2)c(C)o1	-3.3	10.0	-1.1	-5.0	2.18
NC(=S)N/N=C\c1ccc(-c2cccc(Cl)c2Cl)o1	8.6	48.5*	.	-18.0	0.941
Cc1nonc1OCC(C)(COc1nonc1C)NC(=O)c1ccc(Cl)cc1	.	.	.	.	-4.18*
CCC/C(O)=C1\C(=O)CC(c2ccccc2)CC1=NCCc1c(C)[nH]c2ccc(C)cc12 (configuration not stated)	.	.	.	.	-1.12
Cc1cnc(NC(=O)CSc2nc3ccccc3s2)s1	-1.4	0.8	.	19.0	-4.61*
Cc1ccccc1NC(=O)CSc1nnc(Cc2cccn2C)n1-c1ccc(F)cc1	-1.8	19.4	-4.7	-4.0	-1.43
